The source made the active and inactive calls. The rule behind the calls is not given here.
Legend:
Mus musculus [1] = assay: Anesthetic activity in iv dosed drug naive Kunming mouse assessed as loss of righting reflex; assay type: functional
Summary of the method: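 Male KM mice (20-30 g), at least 20 drug-naïve animals per drug, given a tail-vein bolus over ~10 s. Anaesthesia scored as loss of righting reflex. ED50 found by the up-and-down method and analysed by Dixon–Mood to give the median effective dose with 95% CI.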

[2] = Drug metabolism in Kunming mouse plasma assessed as propofol release at 100 ug/ml incubated up to 120 mins by HPLC analysis relative to control; assay type: ADME, cell-free; settings: 2 h
[3] = Solubility in water measured per 100 ml; assay type: physicochemical; settings: buffer
[4] = Therapeutic index, ratio of LD50 for toxicity in iv dosed drug naive Kunming mouse to ED50 for anesthetic activity in iv dosed drug naive Kunming mouse assessed as loss of righting reflex; assay type: organism-based; settings: in vivo, read-out: Ratio LD50/ED50
Summary of the method: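 TI = LD50/ED50. Both values come from tail-vein bolus (~10 s) dosing of male KM mice (20-30 g, at least 20 drug-naïve per drug) by the up-and-down method. The ED50 end point is loss of righting reflex.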

[5] = Toxicity in iv dosed drug naive Kunming mouse; assay type: organism-based; settings: in vivo
Summary of the method: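 Male KM mice (20-30 g), at least 20 drug-naïve animals per drug, given a tail-vein bolus over ~10 s. LD50 found by the up-and-down method.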

[6] = Drug metabolism in iv dosed drug naive Kunming mouse assessed dose of propofol released from prodrugs dosed at 2 times anesthetic ED50; assay type: ADME, organism-based; settings: in vivo
Summary of the method: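 Propofol delivered at 2×ED50 is calculated as (MW propofol/MW prodrug)×(2×ED50) mg/kg from the tail-vein ED50 in KM mice.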

[7] = Toxicity in iv dosed drug naive Kunming mouse assessed as mouse survival dosed at 2 times anesthetic ED50; assay type: organism-based; settings: in vivo
Summary of the method: (§1)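 Ten drug-naïve male KM mice (20-30 g) per drug received 2×ED50 by tail-vein injection. Onset is timed from end of injection to appearance of LORR. Duration is timed from LORR appearance to its recovery. Survival is recorded over the 10 mice.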

Mus musculus [8] = assay: Anesthetic activity in iv dosed drug naive Kunming mouse assessed as time from end of injection to appearance of loss of righting reflex dosed at 2 times anesthetic ED50; assay type: functional; summary of the method: as §1
[9] = Stability in Kunming mouse plasma assessed as drug decomposition at 100 ug/ml incubated for 2 hrs by HPLC analysis; assay type: ADME, cell-free
[10] = Stability in Kunming mouse plasma assessed as drug decomposition at 100 ug/ml incubated up to 120 mins by HPLC analysis; assay type: ADME, cell-free; settings: 2 h
Summary of the method: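 Mouse blood was heparinised at sampling and centrifuged at 3500×g for 5 min at 4 °C to obtain plasma. A 10 mg/ml aqueous stock was diluted 1:100 into plasma, giving a final 100 μg/ml, and shaken at 37 °C for 2 h. The read-out was the percentage of propofol released, given as mean ± SD. Water stability (30 °C, 4 h, n=3) was checked beforehand.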

[11] = Stability in water at 10 mg/ml incubated for 4 hrs by HPLC analysis; assay type: physicochemical; settings: buffer
Summary of the method: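 Aqueous solutions (10 mg/ml) held at 30 °C for 4 h before the plasma hydrolysis studies, n=3.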

[12] = Solubility in water; assay type: physicochemical

| Compound | ED50 (Mus musculus [1]) | Drug metabolism [2] | solubility [3] | selectivity ratio [4] | LD50 [5] | Drug metabolism [6] | survival [7] | Time (Mus musculus [8]) | Stability [9] | Stability [10] | Stability [11] | solubility [12] |
| --- | --- | --- | --- | --- | --- | --- | --- | --- | --- | --- | --- | --- |
| CC(C)c1cccc(C(C)C)c1OC(=O)COC(=O)CN1CCOCC1.Cl | 28.1 mg/kg | Metabolite_Detected | 76.33 g | 4.7 | 132 mg/kg | 25.1 mg/kg | 100% | 3.1 s | – | – | – | – |
| CC(C)c1cccc(C(C)C)c1OC(=O)COC(=O)CN1CCCCC1.Cl | 22.3 mg/kg | – | 85.86 g | 4.1 | 91.4 mg/kg | 22 mg/kg | 100% | 3 s | – | – | – | – |
| CNCC(=O)OCC(=O)Oc1c(C(C)C)cccc1C(C)C.Cl | 29.6 mg/kg | – | – | 2 | 60.8 mg/kg | 30.7 mg/kg | 60% | 8 s | – | – | – | – |
| CC(C)c1cccc(C(C)C)c1OC(=O)COC(=O)C1COCCN1.Cl (stereo not given) | 30.4 mg/kg | – | – | 2.3 | 69.6 mg/kg | 28.1 mg/kg | 60% | 6.7 s | – | – | – | – |
| CC(C)c1cccc(C(C)C)c1OC(=O)COC(=O)CCC(=O)[O-].[Na+] | 73.1 mg/kg | Metabolite_Detected | – | 2.8 | 205 mg/kg | 75.7 mg/kg | 80% | 25.5 s | – | – | – | – |
| CC(C)c1cccc(C(C)C)c1OC(=O)COC(=O)C1CCCCN1.Cl (stereo not given) | 20.8 mg/kg | – | – | 2.6 | 54.4 mg/kg | 19.3 mg/kg | 20% | 10.6 s | – | – | – | – |
| CC(C)c1cccc(C(C)C)c1O [PROPOFOL] | – | – | 1.53 ×10⁻² g | 4.5 | 52.2 mg/kg | 23.4 mg/kg | 100% | 1 s | – | – | – | – |
| CC(C)c1cccc(C(C)C)c1OC(=O)COC(C(=O)[O-])C(=O)[O-].[Na+].[Na+] | inactive | – | – | – | – | – | – | – | Stable | – | – | – |
| CC(C)c1cccc(C(C)C)c1OC(=O)OC(CC(=O)[O-])C(=O)[O-].[Na+].[Na+] (stereo not given) | inactive | – | – | – | – | – | – | – | – | Stable | Stable | – |
| CC(C)c1cccc(C(C)C)c1OC(=O)COC(=O)CC(=O)[O-].[Na+] | 75.9 mg/kg | – | – | 3.2 | 244 mg/kg | 76 mg/kg | 100% | 72.2 s | – | – | – | – |
| CC(C)c1cccc(C(C)C)c1OC(=O)COC(=O)CN1CCN(C)CC1.Cl | 40.3 mg/kg | – | – | 2.3 | 91.6 mg/kg | 34.8 mg/kg | 70% | 2.4 s | – | – | – | – |
| CC(C)c1cccc(C(C)C)c1OC(=O)COC(=O)CN.Cl | 34.3 mg/kg | – | – | 2.6 | 89.2 mg/kg | 37.1 mg/kg | 10% | 9.1 s | – | – | – | – |
| CC(C)c1cccc(C(C)C)c1OC(=O)OC(C(=O)[O-])C(=O)[O-].[Na+].[Na+] | inactive | – | – | – | – | – | – | – | – | Stable | Stable | – |
| CC(C)c1cccc(C(C)C)c1OC(=O)COC(=O)CN(C)C.Cl | 40.2 mg/kg | – | – | 2.3 | 93.8 mg/kg | 40.1 mg/kg | 40% | 4.6 s | – | – | – | – |
| CC(C)c1cccc(C(C)C)c1OC(=O)COC(=O)[C@H](C)N.Cl | 20.5 mg/kg | – | – | 2.5 | 51.9 mg/kg | 21.2 mg/kg | 50% | 18.2 s | – | – | – | – |
| CC(C)c1cccc(C(C)C)c1OC(=O)CNCC(=O)O.Cl | – | – | – | – | – | – | – | – | – | – | – | < 10 mg/mL |
| CC(C)c1cccc(C(C)C)c1OC(=O)OCC(=O)[O-].[Na+] | inactive | – | – | – | – | – | – | – | – | – | Stable | – |
| CC(C)c1cccc(C(C)C)c1OC(=O)COC(=O)CN1CCCC1.Cl | 25.2 mg/kg | – | 83.96 g | 3.6 | 92.1 mg/kg | 23.4 mg/kg | 100% | 4 s | – | – | – | – |
| CC(C)c1cccc(C(C)C)c1OC(=O)CSCC(=O)[O-].[Na+] | 190 mg/kg | – | – | 1.2 | 222 mg/kg | 203.6 mg/kg | 0% | 20.2 s | Stable | – | – | – |
| CC(C)c1cccc(C(C)C)c1OCOP(=O)([O-])[O-].[Na+].[Na+] [FOSPROPOFOL DISODIUM] | 105 mg/kg | – | – | 2.8 | 288 mg/kg | 112.7 mg/kg | 100% | 46.4 s | – | – | – | – |
| CC(C)c1cccc(C(C)C)c1OC(=O)COCC(=O)[O-].[Na+] | 65.7 mg/kg | – | – | – | – | 74 mg/kg | 100% | 82.3 s | – | – | – | < 20 mg/mL |
| CC(C)c1cccc(C(C)C)c1OC(=O)CN1CCOCC1 | 36.6 mg/kg | – | – | 2.1 | 75 mg/kg | 42.7 mg/kg | 30% | 12 s | – | – | – | – |
| CC(C)c1cccc(C(C)C)c1OC(=O)OCCC(=O)[O-].[Na+] | inactive | – | – | – | – | – | – | – | – | – | Stable | – |

— ChEMBL document CHEMBL4627404, “Design, Synthesis, and Activity Study of Water-Soluble, Rapid-Release Propofol Prodrugs” (J Med Chem, 2020)
